What was measured:
Rattus norvegicus [1] = assay: The compound was tested for its stereotyped behavior after intracerebroventricular introduction in the rat; format: functional
How it was run: (§1)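 Sprague–Dawley rats (~200 g), caged singly, adapted ≥1 h, each used once. Intracerebroventricular dosing. Scored on the Sturgeon PCP rating scale immediately, at 2.5 and 5 min, then every 5 min until back to control. Dose–response built from peak-effect ratings, ≥18 rats per curve. ED50 (nmol/rat) and confidence limits by computerized Finney assay.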

Rattus norvegicus [2] = assay: The compound was tested for ataxia after intracerebroventricular introduction in the rat; format: functional; how it was run: as §1
[3] = molecular target: Glutamate receptor ionotropic, NMDA 2C (Rattus norvegicus, UniProt Q00961); assay: Binding affinity of compound against Phencyclidine receptor by displacement of [3H]TCP; settings: read-out: Ki app
How it was run: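 Membrane preparation incubated in triplicate with 2 nM [3H]TCP plus varying displacer levels in 5 mM Tris-HCl pH 7.4, 1 h, room temperature. Filtered on filters presoaked in 0.5% polyethylenimine, rinsed with Tris buffer, counted by liquid scintillation. Specific binding defined with 10 μM TCP. Mean ±SEM of at least three experiments.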

Glutamate receptor ionotropic, NMDA 2C, sequence (Q00961 whole entry): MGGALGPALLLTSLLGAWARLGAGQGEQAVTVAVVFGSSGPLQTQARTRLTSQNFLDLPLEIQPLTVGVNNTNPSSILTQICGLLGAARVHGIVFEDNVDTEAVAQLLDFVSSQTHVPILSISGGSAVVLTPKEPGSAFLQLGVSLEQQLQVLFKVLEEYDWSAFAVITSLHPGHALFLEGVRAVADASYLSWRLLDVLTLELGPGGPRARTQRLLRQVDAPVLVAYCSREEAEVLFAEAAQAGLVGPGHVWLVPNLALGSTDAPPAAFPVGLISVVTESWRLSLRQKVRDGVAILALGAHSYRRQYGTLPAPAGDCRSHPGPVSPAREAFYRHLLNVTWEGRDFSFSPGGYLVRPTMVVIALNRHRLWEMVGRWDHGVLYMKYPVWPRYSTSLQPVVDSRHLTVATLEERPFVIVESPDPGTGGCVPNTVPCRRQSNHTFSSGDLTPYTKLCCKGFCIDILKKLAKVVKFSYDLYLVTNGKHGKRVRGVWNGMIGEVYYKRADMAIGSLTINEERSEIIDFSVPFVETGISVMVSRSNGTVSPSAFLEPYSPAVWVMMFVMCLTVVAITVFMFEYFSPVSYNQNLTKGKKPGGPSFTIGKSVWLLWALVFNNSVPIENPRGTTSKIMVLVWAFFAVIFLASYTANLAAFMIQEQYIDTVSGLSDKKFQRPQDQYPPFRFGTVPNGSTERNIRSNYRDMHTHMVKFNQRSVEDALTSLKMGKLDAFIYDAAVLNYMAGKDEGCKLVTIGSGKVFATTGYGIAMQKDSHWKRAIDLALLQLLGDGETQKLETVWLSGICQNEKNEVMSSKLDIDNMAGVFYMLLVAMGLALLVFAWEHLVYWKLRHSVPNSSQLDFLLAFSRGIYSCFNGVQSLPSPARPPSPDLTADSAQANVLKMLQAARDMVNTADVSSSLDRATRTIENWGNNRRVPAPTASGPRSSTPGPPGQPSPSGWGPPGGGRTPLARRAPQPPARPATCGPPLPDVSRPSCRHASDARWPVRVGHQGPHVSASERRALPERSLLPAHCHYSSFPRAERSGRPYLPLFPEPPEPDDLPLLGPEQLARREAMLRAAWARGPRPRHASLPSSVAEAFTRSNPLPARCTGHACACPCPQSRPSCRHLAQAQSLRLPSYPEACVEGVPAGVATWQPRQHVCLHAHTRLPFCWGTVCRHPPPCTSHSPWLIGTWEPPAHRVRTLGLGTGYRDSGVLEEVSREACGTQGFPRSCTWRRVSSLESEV

Row | Structure (SMILES) | ED50 (Rattus norvegicus [1]) [nM] | ED50 (Rattus norvegicus [2]) [nM] | Ki [3] [nM]
1 | c1ccc([C@H](C2CC3CC3C2)N2CCCCC2)cc1 (some centres undefined) | 400 | 450 | 630
2 | c1ccc(C2(N3CCCCC3)CCCCC2)cc1 [PHENCYCLIDINE] | 150 | 210 | 91
3 | c1ccc([C@@H](C2CC3CC3C2)N2CCCCC2)cc1 (some centres undefined) | 310 | 300 | 680
